Assay [1] concerns A2780. Kind of assay: Induction of apoptosis in human A2780 cells assessed as increase in intracellular calcium level at 1 and 30 uM incubated for 30 mins by fluorimetry. The class given is functional, cell-based. Put shortly:
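Cells seeded in 96-well plates overnight, washed twice with Krebs-HEPES buffer, loaded 1 h at 37 °C in the dark with Oregon Green BAPTA-1 AM (final 3 µM) and Pluronic F-127. Buffer replaced, PXA added, fluorescence at 544 nm recorded for 30 min, with or without 1 mM extracellular Ca2+. Three experiments, mean ± SEM.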

Assay [2] concerns A2780cisR. Briefly: Cell cycle arrest in human A2780cisR cells assessed as accumulation at G1 phase at 10 uM incubated for 24 hrs by propidium iodide staining based flow cytometry (reference value: 68.7%). The assay is classed as functional. The essentials:
(§1)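 After 24 h exposure, cells washed in ice-cold PBS. About 2 million cells fixed in cold 70% ethanol at −20 °C for at least 24 h. Stained with 0.1% Triton X-100, 200 µg/ml RNase A and 20 µg/ml propidium iodide in PBS, 15 min at 37 °C in the dark. DNA content read by flow cytometry with doublet discrimination. Medium as untreated control, paclitaxel as G2/M control. Three independent experiments.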
On the technique in general: Flow cytometry measures light scatter and fluorescence of single cells or particles in a stream.

Assay [3] concerns A2780cisR. Kind of assay: Induction of apoptosis in human A2780cisR cells assessed as depolarization of mitochondrial membrane potential after 24 hrs by TMRE staining based flow cytometry. The assay is classed as functional, cell-based. Put shortly:
(§2)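 Cells seeded overnight; complete medium swapped for FBS-free medium just before treatment to avoid TMRE ester cleavage. Exposure to PXA for 1 h, 2 h or 24 h. TMRE staining 20 min, cells collected by trypsinisation, ΔΨm read by flow cytometry. Medium served as negative control, 20 µM CCCP as positive control. Mean ± SEM reported.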

In the next assay the test system is CAL-27. Kind of assay: Antiproliferative activity against human CAL27 cells assessed as reduction in cell viability incubated for 72 hrs by MTT assay. The assay is classed as functional, cell-based. The note with it: CAL-27, 72 h. The essentials: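 Cells seeded overnight in 96-well plates, then exposed to increasing concentrations (compound dissolved in DMSO, diluted in medium) for the stated time. MTT (5 mg/ml in PBS) added for 15 min, formazan dissolved in DMSO, absorbance read at 544 nm minus 690 nm background. IC50 = concentration giving 50% signal decrease. At least three independent experiments in triplicate.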
(In general: Tetrazolium assays rely on reduction of a dye to a coloured formazan, in cell work by metabolically active cells.)

Assay [4] is described as follows: Potency index, ratio of cisplatin IC50 to compound IC50 for antiproliferative activity in human Cal27CisR cells assessed as reduction in cell viability incubated for 72 hrs by MTT assay. The assay is classed as functional. The essentials:
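Cells seeded in 96-well plates overnight, exposed 72 h to increasing concentrations. MTT (5 mg/ml) added for 15 min, formazan dissolved in DMSO, absorbance read at 544 nm with 690 nm background subtracted. IC50 is the concentration reducing signal by 50%. Three independent experiments in triplicate. CisR sublines made by weekly intermittent cisplatin exposure for 24–30 weeks.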

Assay [5] relates to A2780cisR. Kind of assay: Induction of apoptosis in human A2780cisR cells assessed as depolarization of mitochondrial membrane potential at 1 uM by TMRE staining based flow cytometry. The assay is classed as functional, cell-based. To be noted: TDE = time-dependent effect. The essentials:
as §2

Assay [6] concerns J82. Briefly: Induction of apoptosis in human J82 cells assessed as increase in activation of caspase 3/7 at 50 uM incubated for 24 hrs by hoechst 33342 staining based fluorescence microscopy (reference value: 1.1%). The class given is functional.
For assay [7], the system named is A2780. Briefly: Cell cycle arrest in human A2780 cells assessed as accumulation at G1 phase at 10 uM incubated for 24 hrs by propidium iodide staining based flow cytometry (reference value: 61.8%). The assay is classed as functional. The essentials:
as §1

Assay [8] deals with A2780. Briefly: Cell cycle arrest in human A2780 cells assessed as accumulation at G1 phase at 1 uM incubated for 24 hrs by propidium iodide staining based flow cytometry (reference value: 61.8%). The assay is classed as functional. Put shortly: as §1
The test system of assay [9] is A2780cisR. Kind of assay: Induction of apoptosis in human A2780cisR cells assessed as accumulation in subG1 phase at 1 uM incubated for 24 hrs by propidium iodide staining based flow cytometry relative to control. The assay is classed as functional. The essentials:
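About 100,000 cells/well plated; after one day, treated 24 h. Cells lysed in hypotonic buffer (0.1% sodium citrate, 0.1% Triton X-100, 100 µg/ml propidium iodide) and kept overnight at 4 °C in the dark. Sub-G1 fraction measured by flow cytometry. Medium as control, cisplatin as positive control.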

In assay [10] the test system is J82. Kind of assay: Induction of apoptosis in cisplatin resistant human J82 cells assessed as depolarization of mitochondrial membrane potential at 5 to 10 uM incubated for 2 hrs by hoechst 33342 staining based fluorescence microscopy. The class given is functional. Put shortly: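 J82CisR cells exposed 2 h, then labelled with TMRE and Hoechst 33342 for 20 min. TMRE signal imaged on a high-content fluorescence imaging platform. Untreated medium control and 20 µM CCCP positive control.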

The species entered for the next assay is Homo sapiens. Briefly: Ratio of IC50 for induction of mitochondrial membrane depolarization in human J82 cells to IC50 for induction of mitochondrial membrane depolarization human A2780 cells after 2 hrs by TMRE staining based flow cytometry. The class given is functional, cell-based. The essentials: as §2
The subject of assay [11] is A2780cisR. Briefly: Induction of apoptosis in human A2780cisR cells assessed as decrease in mitochondrial membrane potential at 1 uM incubated for 24 hrs by TMRE staining based flow cytometry. The class given is functional, cell-based. Put shortly:
as §2

In assay [12] the test system is A2780cisR. Kind of assay: Cell cycle arrest in human A2780cisR cells assessed as accumulation at G1 phase at 1 uM incubated for 24 hrs by propidium iodide staining based flow cytometry (reference value: 68.7%). The assay is classed as functional. The essentials:
as §1

Assay [13] deals with A2780. Kind of assay: Induction of apoptosis in human A2780 cells assessed as depolarization of mitochondrial membrane potential at 1 uM incubated for 2 hrs by TMRE staining based flow cytometry. The class given is functional. Put shortly:
as §2

The subject of assay [14] is A2780cisR. Kind of assay: Cell cycle arrest in human A2780cisR cells assessed as accumulation at G1 phase incubated for 24 hrs by propidium iodide staining based flow cytometry. The class given is functional. Put shortly:
as §1

The subject of assay [15] is A2780. Kind of assay: Effect on ROS generation in human A2780 cells at 316 nM incubated for 18 hrs by H2DCFDA staining based flow cytometry. The class given is functional, cell-based. The essentials: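 Cells plated in 24-well plates (about 150,000/well) overnight, then exposed 18 h. Washed and moved to phenol red-free, serum-free RPMI-1640, then loaded with 10 µM H2DCF-DA for 30 min at 37 °C in the dark. One aliquot read directly, the other after 250 µM H2O2 for 1 h at 37 °C. DCF fluorescence read by flow cytometry. Three independent experiments.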

The subject of assay [16] is J82. Kind of assay: Cell cycle arrest in human J82 cells assessed as accumulation at G1 phase at 5 uM incubated for 24 hrs by propidium iodide staining based flow cytometry (reference value: 69.6%). The class given is functional. Put shortly: as §1

SMILES strings stand for the structures. The source made the active and inactive calls. No cut-off for these calls is given here.

The IC50 is the concentration at which inhibition is half-maximal.

Take `CC(=O)OC[C@]12Oc3c(-c4ccc(O)c5c4O[C@@]4(COC(C)=O)C(=C(O)C[C@@H](C)[C@H]4OC(C)=O)C5=O)ccc(O)c3C(=O)C1=C(O)C[C@@H](C)[C@H]2OC(C)=O` [PHOMOXANTHONE A]: the result in the assay on A2780 [1] and in the assay on A2780cisR [11] was Active. Besides, the Activity in the assay with A2780cisR [2] is 81.1%; in the assay on A2780cisR [3], “Dose-dependent effect”; in the assay with A2780cisR [5] it was “Tde”; with J82 [6], 60%; in the assay with A2780 [7] it was 78.9%; in the assay with A2780 [8], 63.3%. For the same molecule, the Activity in the assay with A2780cisR [9] was 70%; in the assay on J82 [10] it was 100%; with A2780cisR [12] it was 72.7%; with A2780 [13], 50%; with A2780cisR [14], “Dose-dependent effect”; with J82 [16], 68%. Moreover, the IC50 in the assay on CAL-27 was determined as 5.25 µM. In addition, the “Ratio IC50” value in [4] is 2 - 10; in the assay listed under Homo sapiens, 3. In the assay with A2780 [15], the outcome was inactive.

The values above are taken from ChEMBL document CHEMBL4396943, “The tetrahydroxanthone-dimer phomoxanthone A is a strong inducer of apoptosis in cisplatin-resistant solid cancer cells” (Bioorg Med Chem, 2019).
